IC50 data for 2 compounds are collected here from BindingDB's records for doi:10.1016/j.ejmech.2021.113333 (Fudan University, 2021).

The assay concerns the target T1, Signal transducer and activator of transcription 1-alpha/beta (Homo sapiens, UniProt P42224).
T1 sequence (P42224 whole entry): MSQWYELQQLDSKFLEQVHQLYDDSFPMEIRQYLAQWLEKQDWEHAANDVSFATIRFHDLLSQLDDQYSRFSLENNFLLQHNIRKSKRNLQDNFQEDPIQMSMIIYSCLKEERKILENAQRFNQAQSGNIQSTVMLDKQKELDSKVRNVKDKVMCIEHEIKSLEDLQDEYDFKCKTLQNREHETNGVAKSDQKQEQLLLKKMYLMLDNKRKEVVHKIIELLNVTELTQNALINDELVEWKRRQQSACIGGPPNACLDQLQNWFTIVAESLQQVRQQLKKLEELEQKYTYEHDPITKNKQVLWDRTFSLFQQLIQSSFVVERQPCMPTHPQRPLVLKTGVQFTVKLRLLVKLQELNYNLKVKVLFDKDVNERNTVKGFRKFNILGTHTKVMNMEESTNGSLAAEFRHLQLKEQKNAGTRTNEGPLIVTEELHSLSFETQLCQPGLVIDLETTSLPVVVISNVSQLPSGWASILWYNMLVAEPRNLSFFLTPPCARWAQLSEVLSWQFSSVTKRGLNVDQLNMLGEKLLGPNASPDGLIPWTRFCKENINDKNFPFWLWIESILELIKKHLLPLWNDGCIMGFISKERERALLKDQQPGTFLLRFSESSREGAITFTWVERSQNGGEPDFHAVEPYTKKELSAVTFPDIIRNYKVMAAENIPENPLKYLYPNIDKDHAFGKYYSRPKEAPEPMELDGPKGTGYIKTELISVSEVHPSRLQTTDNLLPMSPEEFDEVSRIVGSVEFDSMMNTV
Description: Inhibition of IFN-gamma-induced STAT1 transcriptional activity in human HepG2 cells by luciferase reporter gene assay. In short, it runs like this:
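STAT1-dependent luciferase reporter assay in HepG2 cells with IFN-γ stimulation; mean ± SD of at least three independent experiments.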

By IC50 is commonly meant the concentration at which inhibition is half-maximal. In turn, `CCCC(C)Oc1ccc(C(=O)Nc2ccc3nc(SCC(=O)N[C@@H](C)c4ccc(OC)cc4)sc3c2)c(OC)c1C` (some centres not stated) came in with a concentration for half-maximal inhibition (IC50) of 320 nM. That is a sub-micromolar value. As for `CCCC(C)Oc1ccc(C(=O)Nc2ccc3nc(SCC(=O)N[C@@H](C)c4ccccc4)sc3c2)c(OC)c1C` (some centres not stated), the IC50 was found to be 350 nM.
